Among the data in ChEMBL document CHEMBL1121765, “3-Phenylpiperidines. Central dopamine-autoreceptor stimulating activity” (1981) are ED50 and Motor activity values, retold here.

Activity calls are given as the source filed them. No cut-off for these calls is given here.

Assay [1] concerns the target T1, Dopamine receptor (Rattus norvegicus) (UniProt P25115+P19020+P30729+P18901+P61169). As to the kind of experiment: Evaluation of Dopamine receptor activation in striatum of reserpinized rat. The format is functional, tissue-based.
In assay [2] the target is T1, Dopamine receptor (Rattus norvegicus). In words: Dopamine receptor activation in limbic system of reserpinized rat; Inactive at >45 uM/Kg. Format: tissue-based.
The target is the same in assay [3]. As to the kind of experiment: Dopamine receptor activation in striatum of reserpinized rat; Inactive at >45 uM/Kg. Format: tissue-based.
The target is the same in assay [4]. As to the kind of experiment: Evaluation for Dopamine receptor activation in limbic system of reserpinized rat. The format is tissue-based.
In assay [5] the test system is Rattus norvegicus. As to the kind of experiment: Motor activity in reserpinized rats when 2 umol/kg was administered subcutaneously.
Assay [6] relates to Rattus norvegicus. In words: Motor activity in reserpinized rats when 100 umol/kg was administered subcutaneously. Format: functional. The essentials:
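Rats pretreated ip with reserpine (10 mg/kg) 6 h before testing; compound given sc in neck region, rats placed singly in photocell motility meters immediately after and motor activity recorded for 60 min, testing between 1 and 6 p.m.; saline controls; gross behaviour observed.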

For the molecule `Oc1cccc(C2CCCN(Cc3ccccc3)C2)c1` (centres undefined), it took a dose of 24 µmol/kg to reach the 50% effect level in assay [1] (ED50).

Turning to `CCCN1CCCC(c2cccc(N)c2)C1` (centres undefined), the ED50 result in assay [2] and in assay [3] was “inactive” each time.

For the molecule `Oc1cccc(C2CCCN(C3CCCCC3)C2)c1` (centres undefined), it took a dose of 45 µmol/kg to reach the 50% effect level in assay [1] (ED50).

`CCCN1CCC(c2cccc(O)c2)C1` (centres undefined): the ED50 in assay [4] and in assay [1] was 45 µmol/kg each time.

For `CCCN1CCCC(c2ccccc2O)C1` (centres undefined), the ED50 entry in assay [2] and in assay [3] was “inactive” each time.

As for `CCCN1CCCC(c2cccc(CO)c2)C1` (centres undefined), the ED50 entry in assay [2] and in assay [3] was “inactive” each time.

In turn, `CN1CCc2cccc3c2[C@H]1Cc1ccc(O)c(O)c1-3` [APOMORPHINE] had a Motor activity in the assay on Rattus norvegicus [5] of 624.

As to `Oc1cccc(C2CCNC2)c1` (centres undefined), the ED50 entry in assay [2] and in assay [3] was “inactive” in each case.

`CCCN1CCCC(c2ccccc2)C1` (centres undefined): the ED50 entry in assay [2] and in assay [3] was “inactive” throughout.

In the case of `Oc1cccc(-c2cccnc2)c1`, the ED50 entry in assay [2] and in assay [3] was “inactive” each time.

In assay [1], `CCCCCN1CCCC(c2cccc(O)c2)C1` (centres undefined) gave an ED50 of 0.9 µmol/kg.

With `Oc1cccc(C2CN3CCC2CC3)c1` (centres undefined), the ED50 entry in assay [2] and in assay [3] was “inactive” each time.

For the molecule `Br.CCCN1CCCC(c2ccc(O)c(O)c2)C1` (centres undefined), the Motor activity with Rattus norvegicus [6] was found to be 522.

Regarding `CCCN1CCCC(c2cccc(C#N)c2)C1` (centres undefined), the ED50 result in assay [2] and in assay [3] was “inactive” in each case.

As to `CC(C)N1CCC(c2cccc(O)c2)C1` (centres undefined), the ED50 entry in assay [2] and in assay [3] was “inactive” throughout.

Turning to `CN1CCCC(c2cccc(O)c2)C1` (centres undefined), in assay [1], the ED50 was determined as 2.5 µmol/kg.

Take `CCCN1CCCC(c2cccc(C(=O)OC)c2)C1` (centres undefined): the ED50 entry in assay [2] and in assay [3] was “inactive” in each case.

Regarding `CCCN1CCCC(c2cccc(OC)c2)C1` (centres undefined), the ED50 entry in assay [2] and in assay [3] was “inactive” throughout.

As for `CCCNCCc1cccc(O)c1`, the ED50 was 0.9 µmol/kg in assay [4] and 0.8 µmol/kg in assay [1].

In the case of `CCCN1CCCC(c2cccc(C)c2)C1` (centres undefined), the ED50 entry in assay [2] and in assay [3] was “inactive” in each case.

With `CCCN1CCCC(c2cccc(C(N)=O)c2)C1` (centres undefined), the ED50 result in assay [2] and in assay [3] was “inactive” in each case.

Consider `CCCN1CCCC(c2ccc(O)cc2)C1` (centres undefined), for which the ED50 entry in assay [2] and in assay [3] was “inactive” throughout.

Turning to `CC(C)(C)CN1CCCC(c2cccc(O)c2)C1` (centres undefined), the ED50 in assay [1] was above 2.8 µmol/kg.

As for `CCCN1CCCCC(c2cccc(O)c2)C1` (centres undefined), the ED50 entry in assay [2] and in assay [3] was “inactive” in each case.

Consider `Br.CCCN1CCCC(c2cccc(O)c2)C1` (centres undefined), for which the Motor activity with Rattus norvegicus [6] is given as 55.

For the molecule `Oc1cccc(C2=CN3CCC2CC3)c1`, the ED50 entry in assay [2] and in assay [3] was “inactive” throughout.

In general, ED50 refers to the dose at which the effect has come halfway, by size or by number of responders.
